Measured values from ChEMBL document CHEMBL4033652, “Design, synthesis, and pharmacological evaluation of 4-azolyl-benzamide derivatives as novel GPR52 agonists” (Bioorg Med Chem, 2017).
pEC50: −log10 of the molar value.

Key:
[1] = molecular target: T1, G-protein coupled receptor 52 (Homo sapiens, UniProt Q9Y2T5); assay: Agonist activity at human GPR52 expressed in CHO cells assessed as increase in cAMP level after 30 mins by AlphaScreen assay; format: functional, cell-based
Method in brief: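 CHO cells stably expressing human GPR52 (10,000/well) exposed to compound at various concentrations, 30 min, 37°C, in HBSS with 5 mM HEPES pH 7.6, 0.5% BSA, 100 µM IBMX and 100 µM Ro20-1724. AlphaScreen acceptor/donor beads added overnight at room temperature. Response expressed relative to a reference benzofuran agonist (100%). EC50 from mean curves, n = 2–4, 95% CI.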

[2] = molecular target: T1, G-protein coupled receptor 52; assay: Agonist activity at human GPR52 expressed in CHO cells assessed as increase in cAMP level after 30 mins by AlphaScreen assay relative to (N-(2-hydroxyethyl)-3-(2-(3-(trifluoromethyl)benzyl)-1-benzofuran-4-yl)benzamide); format: functional, cell-based
Method in brief: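 CHO cells stably expressing human GPR52, 10,000 cells per well, exposed to compound 30 min at 37°C in HBSS with 5 mM HEPES pH 7.6, 0.5% BSA, 100 µM IBMX and 100 µM Ro20-1724. cAMP measured by AlphaScreen with acceptor and biotinylated donor beads after overnight room-temperature incubation. Emax set relative to the reference benzofuran benzamide (100%). EC50 taken from mean curves, n = 2–4, with 95% CI.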

[3] = Oral bioavailability in Sprague-Dawley rat at 1 mg/kg administered as cassette dose by LC-MS/MS analysis; format: ADME, organism-based; settings: in vivo
Method in brief: (§1)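 Cassette dosing in non-fasted male SD rats (n = 3): i.v. 0.1 mg/kg or p.o. 1 mg/kg. Plasma prepared from blood, deproteinized, centrifuged, supernatant measured by LC/MS/MS. AUC taken over 0–8 h.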

[4] = AUC (0 to 8 hrs) in Sprague-Dawley rat at 1 mg/kg, po administered as cassette dose by LC-MS/MS analysis; format: ADME, organism-based; design: time < 8 hr, dose 1 mg/kg, route oral; settings: in vivo; method in brief: as §1
[5] = Total clearance in Sprague-Dawley rat at 0.1 mg/kg, iv or 1 mg/kg, po administered as cassette dose by LC/MS/MS analysis; format: ADME, organism-based; settings: in vivo; method in brief: as §1

T1 sequence (Q9Y2T5 whole entry): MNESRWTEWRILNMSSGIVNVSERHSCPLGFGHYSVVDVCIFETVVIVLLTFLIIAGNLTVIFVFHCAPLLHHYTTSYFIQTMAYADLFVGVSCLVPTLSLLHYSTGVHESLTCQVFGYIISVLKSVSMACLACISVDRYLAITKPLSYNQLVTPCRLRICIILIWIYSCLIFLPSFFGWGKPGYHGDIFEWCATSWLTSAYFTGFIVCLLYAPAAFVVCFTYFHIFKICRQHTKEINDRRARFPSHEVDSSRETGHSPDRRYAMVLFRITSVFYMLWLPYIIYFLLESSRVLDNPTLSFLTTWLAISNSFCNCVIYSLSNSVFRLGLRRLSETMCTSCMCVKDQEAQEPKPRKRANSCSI

| SMILES | pEC50 [1] | Emax [2] [%] | bioavailability [3] [%] | AUC(0-t) at 8 h [4] [ng·h/mL] | clearance [5] [mL/min/kg] |
| --- | --- | --- | --- | --- | --- |
| Cc1nc(Cc2cccc(C(F)(F)F)c2)sc1-c1ccc(C(N)=O)c(C(F)(F)F)c1 | 6.96 | 92 | – | – | – |
| Cc1nc(Cc2cccc(C(F)(F)F)c2)sc1-c1ccc(C(N)=O)cn1 | 6.40 | 70 | – | – | – |
| Cc1cc(-c2sc(Cc3cc(F)cc(Cl)c3)nc2C)ccc1C(N)=O | 7.60 | 88 | – | – | – |
| Cc1cc(-c2sc(Cc3cc(F)cc(C(F)(F)F)c3)nc2C)ccc1C(N)=O | 7.96 | 93 | 14 | 60.5 | 39.5 |
| Cc1cc(-c2sc(Cc3ccc(Cl)cc3)nc2C)ccc1C(N)=O | 6.68 | 60 | – | – | – |
| Cc1cc(-c2sc(Cc3cccc(C(F)(F)F)c3)nc2C)ccc1C(N)=O | 7.14 | 86 | – | – | – |
| Cc1cc(-c2sc(Cc3cccc(F)c3)nc2C)ccc1C(N)=O | 6.59 | 75 | – | – | – |
| Cc1nc(Cc2cccc(C(F)(F)F)c2)sc1-c1ccc(C(N)=O)c(F)c1 | 6.42 | 84 | – | – | – |
| Cc1cc(-n2cc(Cc3cc(F)cc(C(F)(F)F)c3)nc2C)ccc1C(N)=O | 7.23 | 107 | 28.4 | 268 | 18.8 |
| Cc1cc(-c2sc(Cc3cccc(Cl)c3)nc2C)ccc1C(N)=O | 6.89 | 75 | – | – | – |
